Rows were chosen to be rich in hits. Some 2.9% of all compounds tested hit in one or more screens of this group.
Rev-erbA mod: modulators of human Rev-erb alpha DNA binding | P20393 | Rev-erbα–FITC-DNA binding, fluorescence polarization, 90 min | activity, % at 10 µM | hit rate 0.79% among 370,000;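 active means activity above about 14%, limit read from the data; passing the limit was not always enough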;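 further: 0% = DMSO wells with 35 nM protein and 100% = DMSO wells with 750 nM protein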
Target sequence (P20393 whole entry, looked up): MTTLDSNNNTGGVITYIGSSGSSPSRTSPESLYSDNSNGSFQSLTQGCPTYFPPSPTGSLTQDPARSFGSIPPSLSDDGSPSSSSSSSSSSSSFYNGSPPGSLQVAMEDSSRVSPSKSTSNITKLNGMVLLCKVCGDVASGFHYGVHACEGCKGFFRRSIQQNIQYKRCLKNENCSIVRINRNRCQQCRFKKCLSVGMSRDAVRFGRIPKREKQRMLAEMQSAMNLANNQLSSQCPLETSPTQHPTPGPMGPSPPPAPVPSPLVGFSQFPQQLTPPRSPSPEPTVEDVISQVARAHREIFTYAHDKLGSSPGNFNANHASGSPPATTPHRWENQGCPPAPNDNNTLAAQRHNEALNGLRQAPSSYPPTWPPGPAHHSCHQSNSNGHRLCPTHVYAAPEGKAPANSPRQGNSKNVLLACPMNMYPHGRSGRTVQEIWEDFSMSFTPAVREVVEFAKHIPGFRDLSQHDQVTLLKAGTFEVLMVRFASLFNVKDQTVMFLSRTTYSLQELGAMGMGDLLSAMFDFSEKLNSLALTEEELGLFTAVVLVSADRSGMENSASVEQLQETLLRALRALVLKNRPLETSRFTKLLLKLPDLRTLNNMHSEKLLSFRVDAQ
beta cell repl: inducers of beta-cell replication in MIN6 cells. MIN6 cells proliferation, ATPlite luminescence, 48 h; cells starved in 0.2% serum; 100% = growth in 10% serum. proliferation, % at 10 µM. hit rate 0.29% among 330,000. AID 2380;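 active means compounds whose signal lies at least 3.5 SD above the mean of all wells on their plate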;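 further: 0% = DMSO-treated cells in low-serum medium and 100% = 10% serum control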
TAG inh: inhibitors of triacylglycerol accumulation | inhibition, % at 12.5 µM | H9c2 cells, Nile Red lipid (TAG) fluorescence; cells loaded with 200 µM oleic acid | hit rate 0.66% among 230,000 | AID 651582;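 active means pattern-corrected inhibition of lipid staining of at least 50% with the nuclear-stain viability signal not falling by more than 50%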;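 further: 0% = DMSO wells and 100% = triacsin C control wells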
PG9 binder: binds the HIV-1 gp120 antibody PG9. TR-FRET gp120-PG9 antibody binding. inhibition, % at 6.7 µM. hit rate 0.43% among 360,000. AID 624416; in the data active means inhibition above about 8.5%
hiPSC survival: enhancers of human iPSC single-cell survival | hiPSC single-cell survival, ATPlite luminescence; 100% = ROCK inhibitor wells, 0% = DMSO | survival enhancement, % at 20 µM | hit rate 0.044% among 360,000; in the data active means survival enhancement above about 18%;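 further: cells exposed to compounds for 16 hours before the ATP read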
T cruzi repl: blocks replication of Trypanosoma cruzi; AID 1885; T. cruzi beta-gal in NIH3T3, luminescence, 90 h; inhibition, % (concentration not given with the values); hit rate 1.4% among 300,000;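 active means mean inhibition across valid replicates above about 55%, limit read from the data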;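 further: signal also drops with host cell toxicity which is not excluded here; 0% = plate median of DMSO wells and 100% = zero luminescence signal; higher percent means less beta-gal luminescence so fewer parasites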
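Test system: β-gal T. cruzi (Tulahuen C4) inside NIH/3T3 cells / Quantity: 5,000 cells/well / Measured by: luminescence from GalScreen with 0.05% NP40, read after 60 min / Medium: DMEM plus 2% FBS / Measure: parasite load inhibition, % / Reagent: Tulahuen C4 trypomastigotes, 5000/well / Schedule: co-culture of at least 90 h after 3 h attachment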
NR1D1 mod conf: confirmation of modulators of human Rev-erb alpha DNA binding; shares compounds with Rev-erbA mod; Rev-erb alpha FITC-DNA binding, fluorescence polarization, 90 min; activation, % at 25 µM; hit rate 61% among 3,000;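 active means activation at or above a set limit, or at least 3 SD above the negative control mean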;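 further: 0% = 35 nM protein with DMSO and 100% = 750 nM protein high control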
RORg counter: affects RORgamma DNA binding in a Rev-erb alpha counter-screen | shares compounds with Rev-erbA mod | purified RORgamma protein-FITC-DNA binding, fluorescence polarization | IC50, µM | hit rate 8% among 910 | AID 1259320;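 active means Compounds whose fitted half-maximal concentration for disrupting protein-DNA binding is below 10 micromolar; the record names Rev-erb in its text, so the target is in doubt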
Active calls of the source: *; i = inactive; . = no result shown.

SMILES	Rev-erbA mod	beta cell repl	TAG inh	PG9 binder	hiPSC survival	T cruzi repl	NR1D1 mod conf	others
CCCCCC[n+]1ccccc1/C=C/c1ccc(N(C)C)cc1	34*	.	-134	-11	-5	.	37*	RORg counter=i
COC(=O)[C@]1(Cc2ccccc2)N[C@H](CN(C)C(=O)Nc2ccc(OC)cc2)[C@@H]2C(=O)N(C)C(=O)[C@@H]21	1	-2	-8	-2	-2	.	.
Cc1ccc(C(=O)NN=C2CCCCCC2)s1	1	-3	1	-2	0	-8	.
Cc1ccc(/C=C/C(=O)Nc2cccnc2)o1	0	3	.	-1	1	0	.
CCOc1ccc(NC(=O)c2cc3c(=O)n(C)c4ccccc4c3n2C)cc1	41*	0	.	-1	3	26	21*
O=S(=O)(c1ccccc1)c1nnn2c1nc(NC1CCN(Cc3ccccc3)CC1)c1ccccc12	47*	-8	.	-2	-1	30	16
C=Cc1ccc(C(=O)Nc2nnc(-c3cccnc3)s2)cc1	-13	.	.	.	.	.	.
NS(=O)(=O)c1ccc(Nc2ccc([N+](=O)[O-])c3nonc23)cc1	27*	-3	5	-7	0	11	17
CCn1c2ccccc2c2cc(C3C(C#N)=C(C)NC(C)=C3C#N)ccc21	102*	0	.	-1	3	21	63*	RORg counter=>40
CCCCNC(=O)CNC(=O)c1nn(-c2ccc(OC)cc2)c(=O)c2ccccc12	4	-2	.	-1	0	3	.
Cc1cccc(C)c1-n1nnnc1SCC(=O)c1c(N)n(C2CC2)c(=O)[nH]c1=O	10	-4	-6	0	0	.	.
O=C(Nc1nccs1)c1c(O)c2cccc3c2n(c1=O)CCC3	36*	-6	.	1	.	21	30*
COc1ccc(/C=C2/SC(=O)N(CCC(=O)Nc3ccc(C)cc3)C2=O)cc1OC	30*	0	.	-1	.	8	25*
O=C(/C=C\c1ccco1)Nc1nc(-c2ccccc2)cs1	-4	0	.	0	-2	14	.
CCCCNc1ccc2c3c(cccc13)C(=O)N(CCCC)C2=O	108*	.	-205	2	0	35	128*	RORg counter=>40
CCC(=O)c1ccccc1OCCN1CCN(Cc2ccccc2)CC1	0	-3	-6	-1	-1	22	.
CCc1nnc(NC(=O)CSc2nc3c(cc2C#N)CCC3)s1	29*	-3	-32	1	-4	-1	31*
Cn1c(=O)c(Nc2ccc(O)cc2)c2c3c(cccc31)C(=O)c1ccccc1-2	175*	-4	.	-1	-2	17	157*	RORg counter=>40
CC(=O)c1sc(NC(=O)c2ccccc2F)nc1-c1ccccc1	17*	-2	2	2	1	8	11
CCCN1C(=O)c2cccc3c(N4CCCCC4)ccc(c23)C1=O	96*	.	-71	0	-2	-5	97*	RORg counter=>40
Cc1ccc(OCC(=O)Nc2ccc(O)c(-c3nc4ccccc4o3)c2)cc1	103*	-4	30	7	1	6	38*	RORg counter=i
COc1cccc(-c2nc(NC(C)C)c3ccccc3n2)c1O	-4	-5	.	-1	-1	38	.
O=C(COC(=O)c1ccc2ccccc2c1O)Nc1ccccc1	59*	1	-5	1	0	.	28*
O=C(CCC1CCCCC1)NCCN1C2=NC[C@H](Cc3ccccc3)N2C[C@H]1Cc1ccc(O)cc1	2	-8	.	3	-1	-14	.
COc1ccc(/C=C2/SC(=O)N(CCC(=O)Nc3ccccc3)C2=O)cc1OC	24*	-2	.	-37	-2	-6	31*	RORg counter=>40
SMILES	Rev-erbA mod	beta cell repl	TAG inh	PG9 binder	hiPSC survival	T cruzi repl	NR1D1 mod conf	others
O=C(CSc1nc(-c2ccco2)cc(C(F)(F)F)n1)NC1CCCCCCC1	25*	0	9	1	3	28	14
CCOC(=O)C1(CCOc2ccccc2)CCN(Cc2ccc(OC)cc2)CC1	-3	.	6	-2	-1	40	.
Oc1ccc(/C=N/Nc2nc(-c3cccnc3)nc3ccccc23)c(O)c1	1	-5	30	-2	0	-19	.
O=C(CN1CCN(S(=O)(=O)c2ccc(Br)cc2)CC1)N/N=C/c1ccco1	-1	2	9	-2	-1	-16	.
CCC(C)NC(=O)CN(c1cc(C)cc(C)c1)S(=O)(=O)c1c(C)[nH]c(=O)[nH]c1=O (stereo unspecified)	3	-1	8	0	0	-5	.
Cc1cc(Br)cn2c(Cc3cccc(Cl)c3)c(-c3cccc(Cl)c3)nc12	23*	.	.	5	8	.	13*
CC(C)Cc1nc2sc3c(=O)[nH]cnc3c2c2c1CCC2	38*	1	.	4	0	13	9
CC(=O)NC(Cc1c[nH]c2ccccc12)C(=O)N/N=C/c1ccccc1 (stereo unspecified)	0	-1	13	-1	0	-4	.
CCOc1cc(C(=O)OCC(=O)Nc2cc(C)on2)ccc1OCC(C)C	-2	-1	1	0	3	-15	.
Cc1cccc(-c2n[nH]c(=S)n2/N=C/c2ccco2)c1	-1	-2	-6	-1	0	-6	.
COc1ccc(-c2sc3cc4c(cc3c2-c2ccc3c(c2)OCCO3)OCO4)cc1	18*	-6	4	0	-2	.	2
CCCCCc1nc2c(c(=O)c3ccccc3n2C)c(=O)n1Cc1ccc(OC)cc1	67*	-4	-2	1	0	12	34*	RORg counter=>40
O=S(Cc1cc(Sc2ccccc2)nc(-c2ccccc2)n1)c1ccccc1 (stereo unspecified)	25*	-4	5	-2	1	41	16
COc1cccc2c1nc(C)c1cc(C)oc12	-3	0	.	2	0	-27	.
CCOc1ccc(/C=N/NC(=O)Cn2ccnc2C)cc1	-5	-1	-3	-1	1	1	.
O=C1Cc2ccccc2Sc2ccc(O)cc21	3	1	.	0	-1	-4	.
CCc1cc2cc3c(cc2nc1SCC(=O)Nc1nccs1)OCO3	225*	0	.	14*	-2	-8	123*	RORg counter=>40
O=C(Nc1ccc(O)cc1)c1ccc2c(c1)C(=O)N(Cc1cccnc1)C2=O	0	5	12	0	0	-24	.
Cc1oc2c(C)c3oc(=O)c4c(c3cc2c1C)CCCC4	30*	-2	.	1	5	17	1
CCOC(=O)C1=CC[C@@H](c2ccccc2)N(S(=O)(=O)c2ccc(C)cc2)[C@H]1/C=C/c1ccccc1	-1	.	.	0	1	.	.
COc1ccc(CNC(=O)CS(=O)(=O)Cc2nc(-c3ccc(OC)cc3)oc2C)cc1	1	1	.	0	0	17	.

Bioassay records (PubChem)
